Laboratory results taken from paper PMC13416249 (Proceedings of the National Academy of Sciences of the …, 2026).
One block for each compound: values may come before it.

Key:
[1] = test system: P. falciparum isolates from the Brazilian Western Amazon; assay: Ex vivo schizont maturation test on patient isolates; assay type: cell-based; details: Plasmodium falciparum, in Homo sapiens, read-out: median EC50
Procedure, shortened: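 Isolates came from monoinfected patients in Porto Velho, Rondônia, and were exposed to test compound. Thick films were stained with 5% Giemsa and schizonts counted. Counts were normalized to drug-free controls to calculate EC50.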

[2] = test system: P. falciparum stage III-IV gametocytes; assay: Gametocyte viability assay; assay type: cell-based, Plasmodium falciparum
[3] = test system: P. falciparum NF54 strain expressing a Nanoluciferase reporter; assay: Asexual replication stage-specificity assay, nanoluciferase readout; assay type: cell-based, Plasmodium falciparum; details: ring-synchronized; 5 µM KNX-115, 1 µM DHA
Procedure, shortened: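 NF54-ENL nanoluciferase reporter parasites were synchronized at the ring stage and treated with test compound. Vehicle (0.1% DMSO) and 1 µM dihydroartemisinin served as controls. Nanoluciferase activity was followed over time and compared with the control cultures.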

P. falciparum 3D7 = assay: Parasite reduction ratio; assay type: cell-based, Plasmodium falciparum; details: 10X IC50 of each compound
Procedure, shortened: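 Parasite reduction ratio followed an established protocol, with each compound held at a fixed multiple of its potency. Parasite regrowth was detected by P. falciparum LDH assay. Data are mean ± SD.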

full-length PfMyoA = biological target: T1, full-length PfMyoA (Plasmodium falciparum, UniProt Q8IDR3); assay: Actin-activated PfMyoA ATPase assay; assay type: biochemical; details: read-out: IC50, actin-activated myosin ATPase, 15 µM actin
T1 sequence (Q8IDR3 1-818): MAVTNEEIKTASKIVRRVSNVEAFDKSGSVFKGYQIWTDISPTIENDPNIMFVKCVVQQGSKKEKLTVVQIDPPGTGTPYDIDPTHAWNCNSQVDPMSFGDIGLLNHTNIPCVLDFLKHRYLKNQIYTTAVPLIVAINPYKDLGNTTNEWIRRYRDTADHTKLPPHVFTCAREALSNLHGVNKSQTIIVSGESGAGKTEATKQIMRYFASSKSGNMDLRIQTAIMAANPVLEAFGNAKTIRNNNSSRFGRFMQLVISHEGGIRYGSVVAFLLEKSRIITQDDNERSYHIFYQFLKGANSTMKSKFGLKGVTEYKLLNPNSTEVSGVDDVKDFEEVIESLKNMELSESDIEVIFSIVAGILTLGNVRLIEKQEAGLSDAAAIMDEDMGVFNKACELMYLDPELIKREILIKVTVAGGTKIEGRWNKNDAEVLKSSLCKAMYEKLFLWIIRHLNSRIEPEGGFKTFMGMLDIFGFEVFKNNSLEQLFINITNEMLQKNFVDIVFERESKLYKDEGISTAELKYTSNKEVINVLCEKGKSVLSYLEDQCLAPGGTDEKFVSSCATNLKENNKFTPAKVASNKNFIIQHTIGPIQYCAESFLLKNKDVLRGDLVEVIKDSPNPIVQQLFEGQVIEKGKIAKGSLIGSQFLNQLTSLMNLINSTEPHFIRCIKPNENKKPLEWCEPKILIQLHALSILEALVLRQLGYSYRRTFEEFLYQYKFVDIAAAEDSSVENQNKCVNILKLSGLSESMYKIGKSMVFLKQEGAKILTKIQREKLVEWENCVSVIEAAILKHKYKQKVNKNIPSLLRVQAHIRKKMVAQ
T1 sequence (Q8IJM4 1-134 partner): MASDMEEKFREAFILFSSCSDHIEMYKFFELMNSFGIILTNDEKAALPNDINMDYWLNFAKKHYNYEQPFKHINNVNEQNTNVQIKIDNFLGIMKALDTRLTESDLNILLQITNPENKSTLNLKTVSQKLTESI
T1 sequence (Q8I4W8 1-204 partner): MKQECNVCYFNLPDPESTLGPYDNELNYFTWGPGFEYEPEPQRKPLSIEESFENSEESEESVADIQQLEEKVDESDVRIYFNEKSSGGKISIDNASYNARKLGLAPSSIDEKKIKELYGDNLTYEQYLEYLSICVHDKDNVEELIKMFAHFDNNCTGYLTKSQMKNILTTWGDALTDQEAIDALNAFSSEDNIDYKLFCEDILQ

- EC50 [1]: 1.26 µM
Structure (SMILES): CCN(CC)CCCC(C)Nc1ccnc2cc(Cl)ccc12 (stereo not drawn) [chloroquine]

Structure (SMILES): C[C@H]1[C@@H](O)O[C@@H]2O[C@@]3(C)CC[C@H]4[C@H](C)CC[C@@H]1[C@@]24OO3 [DHA, dihydroartemisinin]
- effect on gametocyte viability [2]: showed inhibition
- parasite replication over time (luciferase activity) [3]: rapid killing of the parasites

- EC50 [1]: 0.0035 µM
Structure (SMILES): C[C@H]1[C@H](OC(=O)CCC(=O)O)O[C@@H]2O[C@@]3(C)CC[C@H]4[C@H](C)CC[C@@H]1[C@@]24OO3 [artesunate]

Structure (SMILES): CCc1nc(N)nc(N)c1-c1ccc(Cl)cc1 [pyrimethamine]
- lag before killing (P. falciparum 3D7): 24 h

- IC50 (full-length PfMyoA): 0.4 ± 0.1 µM
Structure (SMILES): COc1ccc(C2(NCc3c[nH]nc3-c3cccs3)CC2)cc1 [KNX-002]
